A selection: hits, their analogues and other compounds. The true share with any hit is near 1.6%.
SR-BI DiI-HDL act: SR-BI HDL lipid transfer activation. AID 504775. 320,000 compounds, 0.096% hits. CHO ldlA[mSR-BI] cells, DiI-HDL uptake fluorescence, 3 h; 100 = double the neutral-control signal. activation, % at 12.5 µM;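 active means mean replicate activation of at least 60% and every replicate at or above 60%; inconclusive means mean or all-replicate condition met, but not both; inactive means mean below 60% and not all replicates reaching 60%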
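Test system: SR-BI-overexpressing, LDLR-lacking CHO cells; Also added: labelled HDL, 10 µg/mL; Measured by: bottom-read cell fluorescence after medium removal, ex 550/em 595 nm; Timing: 3 h uptake period with compound, 37 °C; Buffer or medium: F12, 0.5% BSA, 25 mM HEPES; Doses: single compound concentration, delivered by pin transfer.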
S100A4 inh HTS: S100A4-myosin IIA interaction inhibition; P26447; S100A4/TAMRA-MyoIIA peptide fluorescence polarization; inhibition, % at 10.7 µM; 360,000 compounds, 0.14% hits;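 active means mean inhibition of at least 70% across replicates, with every replicate also reaching that level; inconclusive means mean inhibition reaches 70% but some replicates fall short; inactive means mean inhibition below 70%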
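Assay system: human S100A4 monomer with TAMRA-labelled myosin IIA peptide / Buffer or medium: Calcium-containing HEPES buffer, pH 7.2 / Reagent: TAMRA-labelled myosin IIA heavy-chain peptide probe, 5 nM / Compound: one dose per compound / Timing: polarization read 5 min after assay mix addition, stable 5–60 min / Benchmarks: neutral control DMSO, positive control TFP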
SR-BI HDL uptake: mouse SR-BI HDL lipid transfer inhibition | Q61009 | ldlA[mSR-BI] CHO cells, DiI-HDL uptake fluorescence, 3 h | inhibition, % at 12.5 µM | 320,000 compounds, 0.96% hits;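 active means mean replicate inhibition of at least 70% and a set share of replicates each scoring 70 or more; inconclusive means meets just one of the two criteria; inactive means fails both criteria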
RAD54 inh: inhibitors of human RAD54 branch migration; RAD54 Holliday junction branch migration, FAM/BHQ fluorescence; inhibition, % at 10.4 µM; Q92698; 360,000 compounds, 0.14% hits;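 active means mean normalized replicate activity at least 40 and at least half of replicates scoring 40 or more; inconclusive means only one of the two criteria met; inactive means mean below 40 and under half of replicates reaching 40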;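 further: inhibitors cause a drop in the FAM fluorescence signal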
Target sequence (Q92698 whole entry, looked up): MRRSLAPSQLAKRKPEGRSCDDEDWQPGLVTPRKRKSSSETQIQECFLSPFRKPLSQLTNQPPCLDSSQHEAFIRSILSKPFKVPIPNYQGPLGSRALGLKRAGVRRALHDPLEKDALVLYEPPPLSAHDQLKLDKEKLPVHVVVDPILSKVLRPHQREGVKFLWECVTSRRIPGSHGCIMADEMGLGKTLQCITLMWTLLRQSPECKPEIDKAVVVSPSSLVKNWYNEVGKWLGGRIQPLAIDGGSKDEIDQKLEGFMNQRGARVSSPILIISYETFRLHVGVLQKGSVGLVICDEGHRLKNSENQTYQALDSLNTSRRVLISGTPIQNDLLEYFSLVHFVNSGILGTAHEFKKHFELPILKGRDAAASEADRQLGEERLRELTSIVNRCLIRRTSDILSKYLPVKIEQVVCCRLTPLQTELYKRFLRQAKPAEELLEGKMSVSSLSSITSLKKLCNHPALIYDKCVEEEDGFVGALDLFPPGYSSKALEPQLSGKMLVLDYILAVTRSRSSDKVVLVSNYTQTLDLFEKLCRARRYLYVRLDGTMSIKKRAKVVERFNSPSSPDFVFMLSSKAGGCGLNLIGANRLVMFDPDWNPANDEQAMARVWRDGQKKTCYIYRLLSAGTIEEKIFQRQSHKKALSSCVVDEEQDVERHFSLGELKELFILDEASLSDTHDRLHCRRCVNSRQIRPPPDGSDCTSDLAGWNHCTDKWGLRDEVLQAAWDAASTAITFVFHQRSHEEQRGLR
PvdQ inh: P. aeruginosa PvdQ acylase inhibition | inhibition, % at 10 µM | 340,000 compounds, 0.063% hits | AID 488965 | purified PvdQ acylase, fluorescence plate reader; in the data active means inhibition above about 30%, passing the limit was not always enough; inconclusive means no clear call, values can overlap the other calls
dFosB act: enhances mouse delta FosB homodimer DNA binding | activation, % at 25 µM | 340,000 compounds, 0.99% hits | purified delta FosB, TAMRA-CDK5 oligo fluorescence polarization; percent of positive-control signal above neutral wells | P13346;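 active means mean activation above about 17%, with every replicate also reaching it, limit read from the data, passing the limit was not always enough; inconclusive means only one of the two conditions met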
Hits are given with their value; – = inactive; ? = inconclusive; · = no result given.

SMILES | SR-BI DiI-HDL act | S100A4 inh HTS | SR-BI HDL uptake | RAD54 inh | PvdQ inh | dFosB act
O=[N+]([O-])c1ccc(N/N=C/c2sc(N3CCOCC3)nc2-c2ccccc2)c(S(=O)(=O)Nc2ccc(Cl)cc2)c1 | – | – | 118 | · | – | –
C[C@@H]1CN([C@H](C)CO)S(=O)(=O)c2ccc(/C=C/c3ccccc3)cc2O[C@@H]1CN(C)C(=O)c1ccc2c(c1)OCO2 | · | – | · | – | · | ·
Cc1ccc(C(=O)OCC(=O)Nc2nc(-c3ccccc3)cs2)cc1NC(=O)c1ccco1 | – | – | 83.5 | – | – | –
Cc1cc(C)c2nc(NNC(=O)c3ccc(S(=O)(=O)N4CCc5ccccc5C4)cc3)sc2c1 | – | – | 133 | – | – | –
Cc1ccc(-c2cc(C(=O)N/N=C/c3ccco3)[nH]n2)cc1 | – | · | – | – | – | –
COc1ccc2c(=O)c3ccccc3oc2c1 | – | – | – | – | – | –
Cc1ccc(NC(=O)Cn2c(O)c(N=NC(=O)c3ccncc3)c3ccccc32)cc1 | – | · | – | · | – | –
COc1cccc(CN2CCNC(=O)C2CC(=O)NCCN2CCOCC2)c1OC (centres undefined) | – | – | – | – | – | –
COc1ccc(Nc2cc(C)nc3ccc(C)cc23)cc1 | · | – | · | – | · | ·
CCc1ccc(OCCNc2cc(N3CCNC(C)C3)ccc2[N+](=O)[O-])cc1 (centres undefined) | – | – | – | – | – | 45
C[C@H]1CN([C@@H](C)CO)C(=O)Cc2cc(NC(=O)Cc3cn(C)c4ccccc34)ccc2O[C@@H]1CN(C)C(=O)NC1CCCCC1 | · | – | · | – | · | ·
CO[C@H]1CN(C)C(=O)c2cccc(C#N)c2OC[C@@H]2O[C@H](CC[C@H]2OC)CCN(C)C(=O)[C@@H]1C | · | – | · | – | · | ·
Oc1ccc(C[C@H]2CNC(=S)N2CC2CCCN2C[C@H](Cc2ccc(O)cc2)N2C[C@H](Cc3ccccc3)N(CC3CCCCC3)C2=S)cc1 (some centres undefined) | · | – | · | – | – | 49
CC(=O)Cc1nsc(NC(=O)c2ccc(-c3cccc(C(F)(F)F)c3)o2)n1 | – | · | – | – | – | –
CC(C)CC#Cc1ccc2c(c1)O[C@@H](CN(C)C(=O)Cc1ccncc1)[C@H](C)CN([C@@H](C)CO)S2(=O)=O | · | – | · | – | · | ·
C[C@H]1CN([C@@H](C)CO)C(=O)c2cc(Br)cnc2O[C@H]1CN(C)C(=O)c1ccccc1F | · | 138.8 | · | – | · | ·
Cc1noc(C)c1S(=O)(=O)Nc1ccc2c(c1)CC(=O)N([C@H](C)CO)C[C@@H](C)[C@@H](CN(C)C(=O)Nc1ccc(C(F)(F)F)cc1)O2 | · | – | · | – | · | ·
CCOc1ccc(NC(=O)CN(C)C(=O)c2ccccc2CCc2ccccc2)cc1OCC | – | – | 94.1 | – | – | –
COc1ccc(-c2cc(C(F)(F)F)nc(SCC(=O)NCc3ccco3)n2)cc1OC | – | · | 81 | – | – | –
COCC(=O)N1[C@@H]2c3ccc(-c4ccccc4)c(=O)n3C[C@@H]2[C@@H](CO)[C@@H]1C(=O)Nc1ccccc1 | · | – | · | – | · | ·
C[C@H]1CN([C@@H](C)CO)C(=O)c2cc(NC(=O)Nc3ccc(C(F)(F)F)cc3)ccc2O[C@H]1CN(C)S(=O)(=O)c1ccc(F)cc1 | · | – | · | – | · | ·
CCCCNc1c(-c2ccc(-c3ccc(C(C)=O)cc3)c(OC)c2)nc2cc(C)ccn12 | – | – | 72 | – | – | –
Brc1ccc2c(c1)-c1ccccc1C1=NCCN12 | · | – | · | 81 | · | ·
Brc1ccc(C2Nc3cccc4cccc(c34)N2)s1 | – | – | – | · | – | 23.1
COc1ccc(C(=O)NC(=S)NNC(=O)c2ccco2)cc1 | – | – | – | – | – | –
SMILES | SR-BI DiI-HDL act | S100A4 inh HTS | SR-BI HDL uptake | RAD54 inh | PvdQ inh | dFosB act
COC(=O)COc1cc(Br)c(/C=C2/SC(=O)N(CC(=O)N3CCCC3)C2=O)cc1OC | – | · | 82 | · | – | –
CC1CCN(CCCNC(=O)c2n[nH]c(=O)c3ccccc23)CC1 | – | · | – | – | – | –
Cc1cccc(NC(=O)Cn2c(O)c(N=NC(N)=S)c3ccccc32)c1 | – | – | – | – | – | 40.5
COc1cc(/C=C2\C(=O)ON=C2c2ccccc2)cc(Cl)c1O | – | – | – | · | – | 18
Cc1nc(N)nc(N)c1CCCc1ccc(Cl)c(Cl)c1 | – | – | – | – | – | 27
N#Cc1c(C(F)(F)F)cc(-c2ccccc2)nc1SCC(=O)Nc1sc2c(c1C#N)CCC2 | – | · | 105.7 | – | – | –
O=C(CSc1nc(-c2ccccc2)cc(C(F)(F)F)n1)NCc1ccco1 | – | – | – | – | – | –
COc1ccc2nc(NC(=O)CCc3cc(OC)c(OC)c(OC)c3)sc2c1 | – | – | 72 | · | – | –
Cc1ccc(S(=O)(=O)NC[C@H]2CC[C@H]3[C@H](CN3Cc3cc(-c4ccccc4)on3)O2)cc1 | · | – | · | · | · | ·
Cc1cc(Nc2ccc(C)c(C)c2)c2ccccc2n1 | – | – | – | – | – | –
Nc1ccc(OCc2ccccc2)cc1[N+](=O)[O-] | – | – | – | – | 37 | –
C[C@@H]1CN([C@H](C)CO)S(=O)(=O)c2ccc(C3=CCCCC3)cc2O[C@@H]1CN(C)Cc1ccccc1 | · | 79 | · | – | · | ·
Cc1ccc(C(=O)NC(=S)Nc2ccc(-c3cc4ccccc4oc3=O)cc2)c(C)c1 | – | · | 82 | – | – | –
C[C@@H]1CN([C@H](C)CO)C(=O)c2cc(C#CC(C)(C)O)cnc2O[C@@H]1CN(C)C(=O)C1CCOCC1 | · | – | · | – | · | ·
COc1ccccc1CN1CCNC(=O)C1CC(=O)NCCCN1CCOCC1 (centres undefined) | · | 131 | · | – | · | ·
O=C(CC1CC1)Nc1ccc2c(c1)[C@@H]1C[C@H](CC(=O)NC3CCCCC3)O[C@H](CO)[C@@H]1O2 | · | – | · | – | · | ·
CCCc1[nH]n(-c2ccc([N+](=O)[O-])cc2)c(=O)c1C=NCCc1c[nH]c2ccccc12 | – | · | 79 | · | – | –
COc1ccccc1Nc1nc(-c2sc(NC(=O)C(C)(C)C)nc2C)cs1 | – | – | 85 | – | – | –
CCC(=O)N[C@@H]1C=C[C@H](CC(=O)NCc2cc(F)cc(F)c2)O[C@@H]1CO | · | – | · | – | · | ·
NNc1nc(Nc2ccccc2)nc(N2CCCCC2)n1 | – | · | – | – | – | –
CCC(=O)N1C[C@@H](C)[C@H](OC)CN(C)C(=O)c2ccc(NC(=O)c3ccc(OC)cc3)cc2OC[C@H]1C | · | – | · | – | · | ·
O=C(N[C@@H]1CC[C@@H](CCNS(=O)(=O)c2ccc(F)cc2)O[C@H]1CO)C1CC1 | · | – | · | – | · | ·
COc1ccc(/C=N/NC(=O)c2cc(OC)c(OC)c(OC)c2)cc1CN1CCc2cc(OC)c(OC)cc2C1C (centres undefined) | – | – | – | · | – | –
CCC1(CC)NC(=O)N(CC(=O)OC(C)C(=O)Nc2cc([N+](=O)[O-])ccc2OC)C1=O (centres undefined) | – | – | 74 | – | – | –

Screening data from PubChem BioAssay.
